# Compound activity (PubChem)
# ARNT-TACC3 inh: ARNT/TACC3 interaction disruption. Q9Y6A5. AlphaScreen His-ARNT PAS-B/GST-TACC3 binding, luminescence; TACC3 fragment carries E629A point mutation. inhibition, % at 9.99 µM. 390,000 compounds, 0.66% hits;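 active = mean inhibition of replicates at least 50% and at least half of replicates each reaching 50%; inconclusive = half or more replicates reach 50% but mean below 50%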
# FN deposit inh: fibronectin deposition inhibition; AH1F fibroblasts, Alexa488-fibronectin deposition fluorescence, overnight; 350,000 compounds, 0.086% hits; inhibition, % at 12.6 µM;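 active = mean inhibition across replicates of 30% or more, regardless of how many single replicates reach that level; inconclusive = mean under 30% yet at least half of replicates reach 30%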
#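 Material: AH1F fibroblasts assembling fluorescent fibronectin matrix; amount: 10000 AH1F cells/well; medium: DMEM, 2% serum; reagent: Alexa488-fibronectin, 24 nM final in well; dosing: single compound dose, delivered by pin transfer; incubation: 1 h adhesion, overnight exposure; detection: fluorescence after three HBSS washes, excitation 485 nm, emission 525 nm; measure: fibronectin deposition inhibition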
# FGF22 binding: shifts melting point of recombinant human FGF22; Q9HCT0; recombinant FGF22 thermal shift, SYPRO orange fluorescence; percent of sucrose octasulfate shift, DMSO zero; activity (Tm shift, normalised), % at 9.99 µM; 340,000 compounds, 1.5% hits; AID 651658;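 active = mean Tm shift, scaled 0 neutral to 100 positive control, at about 1.3% or above, every replicate too, limit read from the data; inconclusive = no clear call, values can overlap the other calls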
# Target sequence (Q9HCT0 whole entry, looked up): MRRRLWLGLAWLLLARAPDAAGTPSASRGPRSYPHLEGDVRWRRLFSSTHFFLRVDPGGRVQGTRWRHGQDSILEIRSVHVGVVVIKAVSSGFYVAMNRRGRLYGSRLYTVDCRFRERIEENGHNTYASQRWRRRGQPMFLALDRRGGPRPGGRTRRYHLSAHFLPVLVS
# SIRT5 block: sirtuin-5 (human) deacylase inhibition; Q9NXA8; Purified SirT5, succinyl-peptide AMC, trypsin-coupled fluorescence; inhibition, % at 15 µM; 330,000 compounds, 1.1% hits; in the data active = inhibition above about 15%; inconclusive = no clear call, values can overlap the other calls
# Target sequence (Q9NXA8 whole entry, looked up): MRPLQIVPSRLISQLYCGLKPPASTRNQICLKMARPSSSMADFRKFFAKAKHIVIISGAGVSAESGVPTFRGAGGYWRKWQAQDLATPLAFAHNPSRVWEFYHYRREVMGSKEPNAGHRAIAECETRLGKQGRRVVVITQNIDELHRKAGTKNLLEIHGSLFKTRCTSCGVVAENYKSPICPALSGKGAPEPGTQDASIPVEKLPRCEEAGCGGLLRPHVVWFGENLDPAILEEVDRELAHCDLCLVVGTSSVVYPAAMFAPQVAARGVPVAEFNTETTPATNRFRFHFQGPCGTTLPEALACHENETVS
# DENV2 CPE: DENV2-induced cell death inhibition; CPE inhibition, % at 9.99 µM; DENV2-infected cells, cytopathic effect rescue, plate reader; 350,000 compounds, 1.7% hits; AID 651640; in the data active = CPE inhibition above about 20%, passing the limit was not always enough; inconclusive = no clear call, values can overlap the other calls; tested in BHK-21 cells
# XiGFP reactiv: X-chromosome reactivation activator. XiGFP mouse fibroblasts, % GFP-positive cells imaging, 3 d; cells co-treated with 5-aza-dC sensitizer; scaled so ellipticine positive control = 100%. 360,000 compounds, 0.055% hits. activation, % at 7.58 µM. AID 743238;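 active = mean normalized replicate activation at least 10% and every replicate at or above 10%; inconclusive = only one of the two criteria met; inactive = mean below 10% and not all replicates reach 10%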
#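 Material: XiGFP fibroblasts, SV40-immortalized; Buffer or medium: DMEM containing 5-aza-dC; Compound dosing: single point; Times: 3 days compound exposure.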
# Numbers stand for hits; . = inactive; ? = inconclusive; / = no result shown; ! = a repeat was not active. Hits are enriched below; roughly 3.8% of the tested compounds scored in any of these assays.
SMILES,ARNT-TACC3 inh,FN deposit inh,FGF22 binding,SIRT5 block,DENV2 CPE,XiGFP reactiv
COc1ccc(NC(=O)Nc2ccc3c(c2)C(=O)N([C@H](C)CO)C[C@H](C)[C@@H](CN(C)Cc2ccc(Oc4ccccc4)cc2)O3)cc1,.,/,.,.,.,.
C[C@@H]1CCCCO[C@H](CN(C)S(=O)(=O)c2ccccc2)[C@@H](C)CN([C@@H](C)CO)C(=O)c2cc(NC(=O)CCCN(C)C)ccc2O1,.,.,.,.,110.6,.
C[C@@H](NC(=O)C[C@H]1CC[C@H]2[C@@H](COC[C@@H](O)CN2Cc2ccc(C(F)(F)F)cc2)O1)c1ccccc1,.,.,.,17,.,.
CCCC#Cc1ccc2c(c1)[C@@H]1[C@@H](CCN1C(=O)CC1CC1)[C@@H](CO)N2C,.,.,.,.,74,.
Cc1nc2nc(SCC(=O)O)nn2c(C)c1Cc1ccccc1Cl,.,.,43,.,.,.
CCN1C(=O)NC(c2ccccc2)C1=O (configuration not stated),/,.,.,.,.,.
COc1cccc(/C=N/NC(=O)C(=O)N/N=C/c2cccc(OC)c2O)c1O,.,.,.,.,.,.
CCCNC(=O)N1[C@H](CO)[C@H](c2ccccc2-c2ccccc2)[C@@H]1C#N,/,.,.,.,108.7,.
Cc1ccc(-c2cnc3c(c2)C(=O)N([C@H](C)CO)C[C@@H](C)[C@@H](CN(C)CC2CCOCC2)O3)cc1,.,/,.,.,.,.
CCCCCCCCCCCCCCCCn1cc[n+](C)c1,.,34,.,.,.,.
Cc1c(C(=O)Nc2cccc(F)c2)cnn1-c1ccccc1,.,.,.,.,49.7,.
Cc1ccc(S(=O)(=O)Nc2ccc3c(c2)C(=O)N([C@@H](C)CO)C[C@@H](C)[C@H](CN(C)S(=O)(=O)c2cn(C)cn2)OCCCC[C@@H](C)O3)cc1,.,.,.,.,21,.
Cc1ccc(/C(=N/Nc2ncnc3ccccc23)C(=O)O)cc1,60.8,.,.,.,.,.
Cc1noc(C)c1NC(=O)Nc1ccc2c(c1)C(=O)N([C@H](C)CO)C[C@@H](C)[C@@H](CN(C)Cc1ccc(Cl)c(Cl)c1)O2,.,/,.,.,.,.
COc1ccc2c3c([nH]c2c1)[C@@H](CO)N(C(=O)c1cccnc1)CC31CCN(Cc2ccccc2)CC1,/,/,.,.,.,.
Cc1ccc(SCC(=O)NCC2CCCO2)cc1 (configuration not stated),.,.,43.2,.,.,.
C[C@H](CO)N1C[C@H](C)[C@@H](CN(C)Cc2ccccc2)OCCCC[C@H](C)Oc2ccc(NS(=O)(=O)c3ccc(Cl)cc3)cc2C1=O,.,.,/,.,.,.
Cn1c(SCc2cccc(F)c2)nnc1-c1ccncc1,.,.,.,15,.,.
CC(C)CN(C[C@H]1N[C@H](CO)[C@@H]1c1ccccc1)C(=O)C1CCCCC1,/,.,/,21.5,.,.
COCc1cc(=O)[nH]c(Nc2nc3ccccc3o2)n1,60,.,/,/,/,/
O=C(Nc1ccc(N2CCOCC2)cc1)c1cccc(S(=O)(=O)N2CCCCC2)c1,.,/,/,/,/,/
CCOc1cc(-c2cc(-c3ccc(N)cc3)nc(N)c2C#N)ccc1O,.,/,/,/,/,/
N#C[C@H]1[C@H](c2ccc(C3=CCCC3)cc2)[C@@H](CO)N1C(=O)NC1CCCC1,.,.,.,.,.,.
COc1cccc(Cn2c(=O)sc3ccccc3c2=O)c1,.,.,43.3,.,.,.
Oc1ccccc1C=NCCN=Cc1ccccc1O,.,.,.,.,.,/
SMILES,ARNT-TACC3 inh,FN deposit inh,FGF22 binding,SIRT5 block,DENV2 CPE,XiGFP reactiv
CCOC(=O)C1=C(COC(=O)Cc2ccccc2[N+](=O)[O-])NC(=O)NC1C (configuration not stated),/,.,.,/,38,.
COC(=O)c1ccc(/C=N/NC(=O)c2ccc3nc[nH]c3c2)cc1,/,.,.,.,.,.
CC=Cc1ccc2n(c1=O)C[C@@H]1[C@@H](CO)[C@H](C(=O)NC3CCCCC3)N(C(=O)C3CC3)[C@H]21 (mixture of isomers),.,/,.,.,.,.
C[C@@H]1CN([C@@H](C)CO)C(=O)Cc2cc(NS(=O)(=O)c3cccs3)ccc2O[C@H]1CN(C)Cc1ccc(C(F)(F)F)cc1,.,/,.,16.0,.,.
CC1N=C(SCC(=O)c2ccc(F)cc2)N2C(C)N=C(SCC(=O)c3ccc(F)cc3)N12 (configuration not stated),/,.,43,/,.,.
COc1ccc(NC(=O)Nc2ccc3c(c2)C(=O)N([C@H](C)CO)C[C@H](C)[C@H](CN(C)C(=O)NC2CCCCC2)O3)cc1,.,/,/,.,.,.
COc1ccc(NC(=O)N(C)C[C@H]2Oc3ccc(NC(=O)CCC(F)(F)F)cc3CC(=O)N([C@@H](C)CO)C[C@H]2C)cc1,.,.,.,.,.,.
O=C(NC1CCCC1)C1c2ccccc2OCC(=O)N1Cc1ccccn1 (configuration not stated),/,.,.,.,.,.
COc1ccc(S(=O)(=O)Nc2ccc3c(c2)C(=O)N([C@H](C)CO)C[C@@H](C)[C@@H](CN(C)Cc2ccc(C(=O)O)cc2)OCCCC[C@@H](C)O3)cc1,.,/,.,.,.,.
CCCC(=O)Nc1ccc2c(c1)OC[C@@H](C)N(Cc1ccccn1)C[C@H](C)[C@H](OC)CN(C)C2=O,.,.,.,.,.,.
O=C(OCC(=O)N1CCc2ccccc21)[C@@H]1CC(O)CN1S(=O)(=O)c1ccccc1[N+](=O)[O-] (some centres not stated),.,.,.,.,?,.
COCC#Cc1ccc2c(c1)O[C@@H](CN(C)C(=O)CN(C)C)[C@@H](C)CN([C@@H](C)CO)S2(=O)=O,.,.,.,.,.,.
O=C(Cc1ccncc1)N1C[C@@H]2N[C@H](C1)C2c1ccc(/C=C/c2ccccc2)cc1 (some centres not stated),/,.,.,/,.,.
CN(C)c1ncc(S(=O)(=O)c2ccccc2)c(N)n1,.,.,44,.,.,.
Cn1c(NCCCO)nc2c1c(=O)n(Cc1ccccc1F)c(=O)n2C,.,/,/,39,/,/
NC(=O)c1cc(NC(=O)c2ccc(NS(=O)(=O)c3cccs3)cc2)cc(C(N)=O)c1,35,.,.,.,.,.
COc1cccc(-c2ccc([C@@H]3[C@@H](CO)N4CCCCN(CC5CC5)C[C@H]34)cc2)c1,.,/,.,.,43,.
CCC(=O)N1C[C@H](C)[C@H](OC)CN(C)C(=O)c2ccc(NC(=O)NC(C)C)cc2OC[C@H]1C,/,.,.,.,70,.
CN1CCN(C(=O)C[C@H]2CC[C@@H]3[C@H](COC[C@@H](O)CN3Cc3cccc(F)c3)O2)CC1,.,.,.,.,.,.
